26 compounds from ChEMBL document CHEMBL4152388, “Structure-Activity Relationships in Metal-Binding Pharmacophores for Influenza Endonuclease” (J Med Chem, 2018) can be followed below.

Active and inactive are the calls of the source. The calls are words filed in the database; no cut-off is given here.

Test [1] has as its system Influenza A virus (A/California/04/2009(H1N1)). Briefly: Inhibition of Influenza A (A/California/04/2009) (H1N1) clinical isolate N-terminal truncated PA endonuclease at 500 nM using 5'-FAM/3-TAMRA quencer labeled 17-mer ssDNA-oligo as substrate measured over 45 mins by FRET assay relative to control.
Another test concerns Bacteria. As to the kind of experiment: Inhibition of bacterial NDM1 at 200 uM using chromacef as substrate preincubated for 10 mins followed by substrate addition. In a few lines: (§1)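 Single-concentration cross-inhibition screen, final inhibitor 200 μM, percent inhibition relative to positive and negative controls; run per literature protocols (Arg1, MetAP1 Mn2+ isoform, NDM-1).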

The target in test [2] is T1, Arginase-1 (Homo sapiens) (UniProt P05089).
T1 sequence (whole entry): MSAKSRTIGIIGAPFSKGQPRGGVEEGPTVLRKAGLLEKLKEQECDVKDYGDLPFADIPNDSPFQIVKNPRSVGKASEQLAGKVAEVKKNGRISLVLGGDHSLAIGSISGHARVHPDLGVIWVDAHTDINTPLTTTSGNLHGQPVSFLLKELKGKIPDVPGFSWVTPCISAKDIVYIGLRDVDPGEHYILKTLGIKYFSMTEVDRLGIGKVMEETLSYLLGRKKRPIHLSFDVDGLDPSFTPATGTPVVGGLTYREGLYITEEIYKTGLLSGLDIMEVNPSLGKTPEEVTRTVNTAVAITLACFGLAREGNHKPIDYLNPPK
Briefly: Inhibition of full length human arginase 1 expressed in Escherichia coli BL21(DE3) at 200 uM using unlabeled L-arginine/L-[guanidino-14C]arginine as substrate after 5 mins by liquid scintillation counting method relative to control. In a few lines: as §1

Test [3] in a line: Inhibition of Influenza A (A/California/04/2009) (H1N1) clinical isolate N-terminal truncated PA endonuclease using 5'-FAM/3-TAMRA quencer labeled 17-mer ssDNA-oligo as substrate measured over 45 mins by FRET assay. More on the design: species or system Influenza A virus (A/California/04/2009(H1N1)). In short, it runs like this: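 Cleavage of a 5'-FAM/3'-TAMRA 17-mer ssDNA substrate (200 nM) by influenza PA endonuclease (4 nM) in 20 mM Tris, 150 mM NaCl, 2 mM MnCl2, 10 mM β-mercaptoethanol, 0.2% Triton-X100, pH 8.0.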

For test [4], the target named is T2, Protein deacetylase HDAC6 (Homo sapiens) (UniProt Q9UBN7).
T2 sequence (whole entry): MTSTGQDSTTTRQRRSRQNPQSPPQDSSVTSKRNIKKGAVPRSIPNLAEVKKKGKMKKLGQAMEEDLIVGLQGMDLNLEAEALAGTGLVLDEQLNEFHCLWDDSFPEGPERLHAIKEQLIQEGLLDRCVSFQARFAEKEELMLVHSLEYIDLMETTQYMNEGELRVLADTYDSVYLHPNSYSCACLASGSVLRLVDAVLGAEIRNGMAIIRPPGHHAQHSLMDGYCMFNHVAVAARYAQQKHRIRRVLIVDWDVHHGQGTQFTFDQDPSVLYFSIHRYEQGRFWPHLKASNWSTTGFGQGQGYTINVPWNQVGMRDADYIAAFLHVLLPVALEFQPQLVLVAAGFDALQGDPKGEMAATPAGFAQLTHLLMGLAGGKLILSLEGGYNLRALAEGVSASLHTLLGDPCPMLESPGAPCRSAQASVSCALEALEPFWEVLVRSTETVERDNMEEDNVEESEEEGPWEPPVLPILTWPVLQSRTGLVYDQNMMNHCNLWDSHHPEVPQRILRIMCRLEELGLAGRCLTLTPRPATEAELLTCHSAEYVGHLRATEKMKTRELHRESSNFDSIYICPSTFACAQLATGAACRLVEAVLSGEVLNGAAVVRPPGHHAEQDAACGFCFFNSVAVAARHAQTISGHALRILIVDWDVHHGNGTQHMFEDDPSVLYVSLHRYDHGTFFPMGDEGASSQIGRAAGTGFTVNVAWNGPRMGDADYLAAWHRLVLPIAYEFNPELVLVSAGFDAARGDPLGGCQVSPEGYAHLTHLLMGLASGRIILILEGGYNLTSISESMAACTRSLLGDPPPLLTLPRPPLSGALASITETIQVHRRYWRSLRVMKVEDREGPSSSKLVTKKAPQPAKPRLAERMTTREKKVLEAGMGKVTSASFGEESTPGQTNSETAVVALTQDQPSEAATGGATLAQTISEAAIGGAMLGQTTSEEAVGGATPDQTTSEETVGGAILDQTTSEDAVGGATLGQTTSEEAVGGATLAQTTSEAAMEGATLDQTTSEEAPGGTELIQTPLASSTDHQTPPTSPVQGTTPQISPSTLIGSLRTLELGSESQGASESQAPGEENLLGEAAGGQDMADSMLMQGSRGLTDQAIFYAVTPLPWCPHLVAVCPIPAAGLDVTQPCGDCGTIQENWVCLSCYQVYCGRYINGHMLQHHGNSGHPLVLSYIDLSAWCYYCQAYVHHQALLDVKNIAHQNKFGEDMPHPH
As to the kind of experiment: Inhibition of N-terminal GST-tagged recombinant full length human HDAC6 expressed in baculovirus infected Sf9 insect cells at 200 uM using HDAC substrate 3 after 30 mins by fluorescence assay relative to control.

Test [5] deals with Human immunodeficiency virus type 1 integrase (Human immunodeficiency virus 1) (UniProt Q7ZJM1). Briefly: Inhibition of recombinant HIV1 integrase 3'-processing activity at 200 uM using 5'-end [32P]-labeled oligonucleotide substrate after 60 mins by densitometric analysis relative to control.
The test system of test [6] is Influenza A virus (A/California/04/2009(H1N1)). As to the kind of experiment: Inhibition of Influenza A (A/California/04/2009) (H1N1) clinical isolate N-terminal truncated PA endonuclease at 500 nM using 5'-FAM/3-TAMRA quencer labeled 17-mer ssDNA-oligo as substrate measured over 45 mins in presence of up to 25 mM metal ions by FRET assay relative to control.
Test [7] concerns the target Carbonic anhydrase 2 (Homo sapiens) (UniProt P00918). Briefly: Inhibition of human carbonic anhydrase 2 at 200 uM using p-nitrophenyl acetate as substrate preincubated for 15 mins followed by substrate addition and measured every 1 min for 20 mins. In a few lines:
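Single-point screen at 200 μM, percent inhibition relative to positive and negative controls, following literature protocols.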

The target of test [8] is Lactoylglutathione lyase (Homo sapiens) (UniProt Q04760). As to the kind of experiment: Inhibition of human glyoxalase 1 at 200 uM relative to control.
The target in test [9] is Human immunodeficiency virus type 1 integrase (Human immunodeficiency virus 1) (UniProt Q7ZJM1). As to the kind of experiment: Inhibition of recombinant HIV1 integrase strand transfer activity at 200 uM using 5'-end [32P]-labeled oligonucleotide substrate after 60 mins by densitometric analysis relative to control.
The target in test [10] is 72 kDa type IV collagenase (Homo sapiens) (UniProt P08253). As to the kind of experiment: Inhibition of recombinant human MMP2 at 200 uM using Mca-Pro-Leu-Gly-Leu-Dpa-Ala-Arg-NH2.AcOH as substrate preincubated for 30 mins followed by substrate addition and measured every min for 20 mins by fluorescence assay.
72 kDa type IV collagenase (Homo sapiens), sequence (P08253 110-660 limits assumed): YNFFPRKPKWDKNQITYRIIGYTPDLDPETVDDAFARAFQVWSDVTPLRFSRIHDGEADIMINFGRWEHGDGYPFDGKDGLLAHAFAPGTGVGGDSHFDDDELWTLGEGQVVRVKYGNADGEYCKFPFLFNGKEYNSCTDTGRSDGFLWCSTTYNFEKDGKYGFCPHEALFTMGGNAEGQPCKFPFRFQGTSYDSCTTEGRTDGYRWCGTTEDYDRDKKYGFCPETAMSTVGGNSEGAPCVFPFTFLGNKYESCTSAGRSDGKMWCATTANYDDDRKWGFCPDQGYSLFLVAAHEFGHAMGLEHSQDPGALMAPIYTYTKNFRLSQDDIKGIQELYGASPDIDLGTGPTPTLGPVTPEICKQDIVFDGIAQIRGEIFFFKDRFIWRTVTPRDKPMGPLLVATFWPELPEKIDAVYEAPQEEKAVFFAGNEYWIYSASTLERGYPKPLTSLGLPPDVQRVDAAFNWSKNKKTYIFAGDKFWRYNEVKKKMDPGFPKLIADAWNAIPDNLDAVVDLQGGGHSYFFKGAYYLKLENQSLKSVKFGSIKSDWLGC

Human immunodeficiency virus type 1 integrase (Human immunodeficiency virus 1), sequence (Q7ZJM1 as listed by the source): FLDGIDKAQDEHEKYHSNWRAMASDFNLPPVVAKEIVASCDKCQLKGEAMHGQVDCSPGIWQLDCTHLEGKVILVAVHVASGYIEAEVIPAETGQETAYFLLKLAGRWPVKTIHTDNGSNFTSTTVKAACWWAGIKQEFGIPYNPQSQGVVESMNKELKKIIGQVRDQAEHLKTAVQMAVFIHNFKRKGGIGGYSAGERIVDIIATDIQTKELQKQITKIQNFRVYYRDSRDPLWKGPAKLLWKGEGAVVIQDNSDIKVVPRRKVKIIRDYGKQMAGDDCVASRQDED
Lactoylglutathione lyase (Homo sapiens), sequence (Q04760 2-184 limits assumed): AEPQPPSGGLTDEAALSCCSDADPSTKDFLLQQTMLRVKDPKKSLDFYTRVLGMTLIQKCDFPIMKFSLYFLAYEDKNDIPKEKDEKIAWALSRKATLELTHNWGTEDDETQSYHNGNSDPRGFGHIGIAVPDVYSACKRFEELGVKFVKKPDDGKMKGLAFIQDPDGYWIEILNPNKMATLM

One may read the inhibition as the change of the read-out against control, counted positive when it falls. Regarding `CNC(=O)c1cc(C)[nH]c(=O)c1O`, the inhibition in [1] worked out at 7%; in the test on Bacteria, 8%; in test [2], 5%.

With `O=c1c(O)ccccc1O`, the results for the inhibition (in [1]; in the test on Bacteria; in test [2]) were 95%, 92% and 92%, respectively.

Consider `Cc1nc(-c2[nH]ccc(=O)c2O)no1`, for which the inhibition in test [1] was determined as 30%; with Bacteria, 3%; in test [2], 6%.

One may read the IC50 as the concentration needed to halve the response being measured. The low end stands for higher potency, the high end for lower potency. The pIC50 is the negative decadic logarithm of the IC50, by convention in mol/L. In the case of `Oc1cccc(O)c1O` [PYROGALLOL], the inhibition in test [1] came out at 21%; in the test on Bacteria it was 63%; in test [2], 49%. For the same compound, in test [3], the IC50 stood at 1700 nM. This compound displayed a pIC50 in test [3] of 5.8.

Consider `Cc1cc(C(=O)O)c(O)c(=O)[nH]1`, for which the results for the inhibition (in [1]; in the test with Bacteria; in test [2]) were 44%, 9% and 8%, respectively.

`O=C(O)c1ccc2cccnc2c1O`: the figures for the inhibition (in [1]; in the test on Bacteria; in test [2]) were 67%, 10% and 22%, respectively.

As to `Cc1cc(=O)c(O)c(C(=O)O)n1O`, the inhibition is 81% in test [1], 22% with Bacteria and 12% in test [2].

As to `N/C(=N\O)c1[nH]ccc(=O)c1O`, the inhibition amounted to 15% in [1], 43% in the test with Bacteria and 83% in [2].

As to `O=C(O)c1cccc(O)c1O`, the inhibition in test [1] came out at 15%; with Bacteria, 15%; in [2], 82%.

`Cc1cc(=O)c(O)c(C(=O)O)o1`: the inhibition was 96% in test [1]; 11% in test [8]; 12 to 13% in the test with Bacteria; 37% in test [9]; 8% in test [2]; 11% in [10]. Besides, the inhibition entry in test [4], in [5] and in test [7] was “inactive” in each case. In addition, in test [6], the inhibition result was “Active”.

For `Cc1nc(C(=O)O)c(O)c(=O)[nH]1`, the inhibition stood at 28% in test [1], 3% with Bacteria and 0% in test [2].

With `Nc1cccc(C(=O)O)c1O`, the inhibition in test [1] came out at 0%; in the test with Bacteria, 7%; in test [2], 11%.

With `Cc1cc(=O)c(O)c(C(N)=O)o1`, the inhibition was 30% in test [1], 8% in the test with Bacteria and 5% in test [2].

Turning to `Cc1occ(O)c(=O)c1C(=O)O`, the inhibition is 21% in test [1], 15% in the test on Bacteria and 5% in [2].

For the compound `O=C1c2c(O)cccc2Cc2cccc(O)c21`, the inhibition was found to be 18% in test [1], 6% in the test with Bacteria and 41% in test [2].

Regarding `Cc1cc(=O)c(O)c(-c2ncco2)o1`, the inhibition in test [1] is 88%; with Bacteria, 8%; in test [2], 0%.

For `Cc1cc(O)c(=O)c(O)cc1C(=O)O`, the inhibition in test [1] is 98%; with Bacteria, 61%; in [2], 32%.

As to `O=c1cc[nH]c(-c2nnn[nH]2)c1O`, the inhibition is 96% in [1], 99% in the test on Bacteria and 7% in test [2].

`O=C(O)c1cccc(=O)n1O`: the results for the inhibition (in [1]; in the test with Bacteria; in test [2]) were 9%, 25% and 2%, respectively.

With `O=C(O)c1occc(=O)c1O`, the values for the inhibition (in test [1]; in the test with Bacteria; in test [2]) were 94%, 4% and 1%, respectively.

Take `CNC(=O)c1oc(C)cc(=O)c1O`: the inhibition was 22% in test [1], 6% in the test with Bacteria and 8% in test [2].

In the case of `Cc1cc(=O)c(O)c(C(=O)O)[nH]1`, the figures for the inhibition (in test [1]; in the test on Bacteria; in [2]) were 97%, 6% and 24%, respectively. Further, the inhibition result in [6] is “Active”.

Take `O=C(O)c1cccc(C(=O)O)n1` [DIPICOLINIC ACID]: in test [3], the half-maximal inhibitory concentration (IC50) was more than 500000 nM and the pIC50 was less than 3.3.

With `Cc1cc(=O)c(O)c(C(=O)O)n1C`, the inhibition in test [1] was found to be 21%; in the test on Bacteria, 1%; in test [2], 2%.

In the case of `Cc1cc(=S)c(O)c(C(=O)O)o1`, the values for the inhibition (in test [1]; with Bacteria; in [2]) were 46%, 84% and 9%, respectively.

Take `O=C(O)c1ccc2cccc(O)c2[n+]1[O-]`: the results for the inhibition (in test [1]; with Bacteria; in test [2]) were 5%, 87% and 16%, respectively.
